Measured values pooled from the literature.
Compare with care: the assays were run in different laboratories.
Observed: cell growth or viability

SMILES | cell line | method | time | IC50 [nM]
COC(=O)C(C)n1c(C=O)ccc1CO (stereo not shown) | Hepa-1c1c7 | crystal violet | 48 h | > 100000
NCCOc1cc(C(=O)Nc2cc(OCCN)c3ccccc3n2)nc(C(=O)Nc2cc(OCCN)c3ccccc3n2)c1 | U2OS | ATP luminescence | 72 h | 16800
COc1cc(OC)c2c(=O)cc(-c3ccc(N(C)C)cc3)oc2c1-c1c(OC)cc(OC)c2c(=O)cc(-c3ccc(N(C)C)cc3)oc12 | HeLa | MTT | 48 h | 43800
N[C@@H](CC(=O)N1CCN(C(c2ccc(F)cc2)c2ccc(F)cc2)CC1)C(=O)N1Cc2ccccc2C1 | HEL | ATP luminescence | 48 h | 31700
NCCOc1cc(NC(=O)c2cccc(C(=O)Nc3cc(OCCN)c4ccccc4n3)n2)nc2ccccc12 | U2OS | ATP luminescence | 72 h | 700
CC(C)[C@H](N)C(=O)N1CCC[C@H]1B(O)O | SKM-1 | ATP luminescence | 48 h | 44
COC(=O)c1ccc(-n2nc(SC)nc2N)cc1 | RPE-1 | MTT |  | 37300
NCCOc1cc(NC(=O)c2cc(OCc3ccc(F)cc3)cc(C(=O)Nc3cc(OCCN)c4ccccc4n3)n2)nc2ccccc12 | U2OS | ATP luminescence | 72 h | 5600
Cc1cc(NC(=O)c2cccc3cc(-c4cccc5[nH]nc(N)c45)ccc23)ccc1F | mouse BMDM | CCK-8 | 72 h | 93
COc1cc(/C=N/c2nc(SC)nn2-c2ccc(C(=O)O)cc2)ccc1O | RPE-1 | MTT |  | 29800
COc1cc(C(=O)Nc2cc(OCCN3CCCC3)c3ccccc3n2)nc(C(=O)Nc2cc(OCCN3CCCC3)c3ccccc3n2)c1 | U2OS | ATP luminescence | 72 h | 1600
CC[C@@H](C)[C@H](N)C(=O)N1Cc2ccccc2C1 | NB-4 | ATP luminescence | 48 h | 1500
COc1cc(-c2ncn(/C=C\C(=O)OC(C)C)n2)cc(C(F)(F)F)c1 | SKM-1 |  | 72 h | 80
CC(C)C[C@H](NC(=O)[C@H](Cc1ccccc1)NC(=O)c1cnccn1)B(O)O | RL95-2 | ATP luminescence |  | 12
O=C(O)c1ccc(-n2nc(Oc3ccccc3)nc2/N=C/c2cc([N+](=O)[O-])ccc2O)cc1 | RPE-1 | MTT |  | 26800
NCCOc1cc(C(=O)Nc2cc(OCCN3CCCC3)c3ccccc3n2)nc(C(=O)Nc2cc(OCCN3CCCC3)c3ccccc3n2)c1 | U2OS | ATP luminescence | 72 h | 200
COc1cc(Nc2nccc(-c3cnn4nc(OC)ccc34)n2)cc(C(F)(F)F)c1 | SK-N-SH | ATP luminescence |  | 970
CN1c2ccccc2C(=O)N2[C@H](C(=O)Nc3ccc(/C=C/C(=O)NO)cc3)Cc3c([nH]c4ccccc34)[C@@H]12 | HEL |  |  | 340
CSc1nc(N)n(-c2ccc(C(=O)O)cc2)n1 | RPE-1 | MTT |  | 41800
CN(C)CCOc1cc(NC(=O)c2cc(Cl)cc(C(=O)Nc3cc(OCCN(C)C)c4ccccc4n3)n2)nc2ccccc12 | U2OS | ATP luminescence | 72 h | 2200
COc1cccc2c1C(=O)c1c(O)c3c(c(O)c1C2=O)C[C@@](O)(C(=O)CO)C[C@@H]3O[C@H]1C[C@H](N)[C@H](O)[C@H](C)O1 | RPE-1 | MTT |  | 22600
C#CCOc1cc(C(=O)Nc2cc(OCCCN)c3ccccc3n2)nc(C(=O)Nc2cc(OCCCN)c3ccccc3n2)c1 | U2OS | ATP luminescence | 72 h | 2300
